Experimental data: ChEMBL document CHEMBL1138348, “A p-[18F]fluoroethoxyphenyl bicyclic nucleoside analogue as a potential positron emission tomography imaging agent for varicella-zoster virus thymidine kinase gene expression” (J Med Chem, 2007)

Key:
[1] = tested on: Stomach; test: Biodistribution in NMRI mouse stomach assessed as radioactivity after 2 mins; type: ADME, organism-based; settings: in vivo
In short: (§1)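 Male NMRI mice (37–43 g) given 0.1 mL HPLC-purified tracer (diluted in water for injection, EtOH <5%; 37 MBq/mL for 11C tracer, 3.7 MBq/mL for 18F tracer) via tail vein under ketamine/xylazine ip anaesthesia. Decapitation at 2 or 60 min, n=3 per time point. Organs dissected, weighed, gamma counted. Results given as %ID (cpm organ/total cpm recovered) or SUV. Blood mass taken as 7% of body mass. Mean ± SD.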

[2] = species on record: Mus musculus; test: Biodistribution in NMRI mouse carcass assessed as radioactivity after 2 mins; type: ADME, organism-based; settings: in vivo; in short: as §1
[3] = species on record: Mus musculus; test: Biodistribution in NMRI mouse urine assessed as radioactivity after 2 mins; type: ADME, organism-based; settings: in vivo; in short: as §1
[4] = tested on: Kidney; test: Biodistribution in NMRI mouse kidney assessed as radioactivity after 60 mins; type: ADME, organism-based; settings: in vivo, 1 h; in short: as §1
[5] = tested on: Heart; test: Biodistribution in NMRI mouse heart assessed as radioactivity after 2 mins; type: ADME, organism-based; settings: in vivo; in short: as §1
[6] = tested on: Plasma; test: Metabolic stability in mouse plasma assessed as radioactivity after 2 mins; type: ADME, cell-free
In short: (§2)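 Plasma taken 2, 10 or 30 min after iv 18F tracer in normal mice (n=2 per time point), and urine collected at 60 min by manual bladder voiding. Samples spiked with authentic non-radioactive compound and applied without pretreatment to an Oasis HLB column in-line with a C18 RP-HPLC column. Eluate collected as 1 mL fractions and gamma counted. Result given as intact tracer as % of recovered radioactivity.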

[7] = tested on: Nucleic Acid; test: Ratio of drug level in femur bone to blood in mouse assessed as radioactivity at 11.5 MBq, iv after 30 mins; type: ADME, organism-based; settings: other tissue, 0.5 h
In short: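 Normal mice injected with 11.5 MBq of the [18F] tracer and killed at 2, 10 or 30 min pi (two animals per time). Left and right femurs were collected, weighed and gamma-counted, and uptake was expressed as %ID/g. Blood %ID/g was reported at the same time points.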

[8] = tested on: Femur; test: Drug uptake in mouse femur bone assessed as radioactivity at 11.5 MBq after 30 mins; type: ADME, tissue-based; settings: in vivo, 0.5 h
In short: (§3)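 Normal mice given 11.5 MBq of 18F tracer. Killed at 2, 10 or 30 min, two animals per time point. Left and right femur and muscle collected, weighed and gamma counted. Uptake given as %ID/g.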

[9] = tested on: Lung; test: Biodistribution in NMRI mouse lungs assessed as radioactivity after 2 mins; type: ADME, organism-based; settings: in vivo; in short: as §1
[10] = species on record: Mus musculus; test: Biodistribution in NMRI mouse carcass assessed as radioactivity after 60 mins; type: ADME, organism-based; settings: in vivo, 1 h; in short: as §1
[11] = tested on: Lung; test: Biodistribution in NMRI mouse lungs assessed as radioactivity after 60 mins; type: ADME, organism-based; settings: in vivo, 1 h; in short: as §1
[12] = tested on: Brain; test: Biodistribution in NMRI mouse brain assessed as radioactivity after 60 mins; type: ADME, organism-based; settings: in vivo, 1 h; in short: as §1
[13] = tested on: Heart; test: Biodistribution in NMRI mouse heart assessed as radioactivity after 60 mins; type: ADME, organism-based; settings: in vivo, 1 h; in short: as §1
[14] = tested on: Nucleic Acid; test: Ratio of drug level in plasma to whole blood in mouse assessed as radioactivity at 11.5 MBq, iv after 2 mins; type: ADME, organism-based; settings: in vivo
In short: (§4)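 Normal mice given about 11.5 MBq of the [18F] tracer iv, killed by decapitation at 2, 10 or 30 min pi (n = 2 per time). Blood was collected into a K2EDTA tube, weighed and gamma-counted, then centrifuged at 1837g for 10 min. Plasma was weighed and counted. Counts were normalised to sample weight and injected dose as %ID/g, and plasma %ID/g was divided by whole-blood %ID/g.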

[15] = tested on: Brain; test: Biodistribution in NMRI mouse brain assessed as radioactivity after 2 mins; type: ADME, organism-based; settings: in vivo; in short: as §1
[16] = tested on: Plasma; test: Metabolic stability in mouse plasma assessed as radioactivity after 30 mins; type: ADME, cell-free; settings: 0.5 h; in short: as §2
[17] = tested on: Blood; test: Biodistribution in NMRI mouse blood assessed as radioactivity after 2 mins; type: ADME, organism-based; settings: in vivo; in short: as §1
[18] = tested on: Nucleic Acid; test: Ratio of drug level in plasma to whole blood in mouse assessed as radioactivity at 11.5 MBq, iv after 30 mins; type: ADME, organism-based; settings: in vivo, 0.5 h; in short: as §4
[19] = tested on: Plasma; test: Metabolic stability in mouse plasma assessed as radioactivity after 10 mins; type: ADME, cell-free; in short: as §2
[20] = tested on: Stomach; test: Biodistribution in NMRI mouse stomach assessed as radioactivity after 60 mins; type: ADME, organism-based; settings: in vivo, 1 h; in short: as §1
[21] = tested on: Muscle tissue; test: Drug uptake in mouse muscle assessed as radioactivity at 11.5 MBq after 30 mins; type: ADME, tissue-based; settings: in vivo, 0.5 h; in short: as §3
[22] = tested on: Blood; test: Drug uptake in mouse blood assessed as radioactivity at 11.5 MBq after 30 mins; type: ADME, tissue-based; settings: 0.5 h
In short: (§5)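 About 11.5 MBq of 18F tracer injected iv into mice. Decapitation at 2, 10 or 30 min, n=2 per time point. Blood collected into K2EDTA tubes, weighed and gamma counted. Plasma separated by centrifugation (1837g, 10 min) and counted. Values given as %ID/g normalised to sample weight and injected dose; plasma/whole-blood ratio also derived.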

[23] = species on record: Mus musculus; test: Biodistribution in NMRI mouse spleen + pancreas assessed as radioactivity after 2 mins; type: ADME, organism-based; settings: in vivo; in short: as §1
[24] = tested on: Liver; test: Biodistribution in NMRI mouse liver assessed as radioactivity after 60 mins; type: ADME, organism-based; settings: in vivo, 1 h; in short: as §1
[25] = tested on: Femur; test: Drug uptake in mouse femur bone assessed as radioactivity at 11.5 MBq after 10 mins; type: ADME, tissue-based; settings: in vivo; in short: as §3
[26] = Metabolic stability in mouse urine assessed as radioactivity after 1 hr; type: ADME, tissue-based; in short: as §2
[27] = tested on: Blood; test: Drug uptake in mouse blood assessed as radioactivity at 11.5 MBq after 2 mins; type: ADME, tissue-based; in short: as §5
[28] = Drug uptake in LV-VZVTK-IP transduced 293T cells assessed as radioactivity at 185 kBq after 3 hrs; type: ADME, cell-based; settings: human, hek-293t
In short: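 293T cells stably transduced with lentivirus carrying VZV-tk-IRES-pac (kept in 1 µg/mL puromycin), alongside untransduced control 293T cells. Plated in triplicate at 200 000 cells/well. After 24 h, fresh medium with HPLC-purified tracer added: 1.1 MBq (11C tracer, 0.5 h) or 185 kBq (18F tracer, 3 h), 37 °C. Cells washed with ice-cold PBS and lysed. Gamma counting. Uptake given as % of total radioactivity per mg protein (Bio-Rad assay).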

[29] = tested on: Blood; test: Drug uptake in mouse blood assessed as radioactivity at 11.5 MBq after 10 mins; type: ADME, tissue-based; in short: as §5
[30] = species on record: Mus musculus; test: Biodistribution in NMRI mouse spleen + pancreas assessed as radioactivity after 60 mins; type: ADME, organism-based; settings: in vivo, 1 h; in short: as §1
[31] = species on record: Mus musculus; test: Biodistribution in NMRI mouse urine assessed as radioactivity after 60 mins; type: ADME, organism-based; settings: in vivo, 1 h; in short: as §1
[32] = Partition coefficient, log P in 1-octanol and phosphate buffer at pH 7.4; type: physicochemical; settings: 1-octanol/phosphate buffer
In short: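 HPLC-isolated tracer (about 550 kBq 11C or 185 kBq 18F) partitioned between 1-octanol and 0.025 M phosphate buffer pH 7.4 (2 mL each). Vortexed 2 min at room temperature, centrifuged 1837 g for 5 min. Aliquots of both phases weighed and gamma counted. P calculated as the cpm/mL ratio after density correction; n=6.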

[33] = tested on: Intestine; test: Biodistribution in NMRI mouse intestine assessed as radioactivity after 60 mins; type: ADME, organism-based; settings: in vivo, 1 h; in short: as §1
[34] = tested on: Muscle tissue; test: Drug uptake in mouse muscle assessed as radioactivity at 11.5 MBq after 2 mins; type: ADME, tissue-based; settings: in vivo; in short: as §3
[35] = tested on: Liver; test: Biodistribution in NMRI mouse liver assessed as radioactivity after 2 mins; type: ADME, organism-based; settings: in vivo; in short: as §1
[36] = tested on: Nucleic Acid; test: Ratio of drug level in plasma to whole blood in mouse assessed as radioactivity at 11.5 MBq, iv after 10 mins; type: ADME, organism-based; settings: in vivo; in short: as §4
[37] = tested on: Intestine; test: Biodistribution in NMRI mouse intestine assessed as radioactivity after 2 mins; type: ADME, organism-based; settings: in vivo; in short: as §1
[38] = tested on: Blood; test: Biodistribution in NMRI mouse blood assessed as radioactivity after 60 mins; type: ADME, organism-based; settings: in vivo, 1 h; in short: as §1
[39] = tested on: Kidney; test: Biodistribution in NMRI mouse kidney assessed as radioactivity after 2 mins; type: ADME, organism-based; settings: in vivo; in short: as §1
[40] = tested on: Femur; test: Drug uptake in mouse femur bone assessed as radioactivity at 11.5 MBq after 2 mins; type: ADME, tissue-based; settings: in vivo; in short: as §3
[41] = target: T1, Thymidine kinase, cytosolic (Homo sapiens, UniProt P04183); test: Inhibition of human cytosolic thymidine kinase 1
T1 sequence (P04183 whole entry): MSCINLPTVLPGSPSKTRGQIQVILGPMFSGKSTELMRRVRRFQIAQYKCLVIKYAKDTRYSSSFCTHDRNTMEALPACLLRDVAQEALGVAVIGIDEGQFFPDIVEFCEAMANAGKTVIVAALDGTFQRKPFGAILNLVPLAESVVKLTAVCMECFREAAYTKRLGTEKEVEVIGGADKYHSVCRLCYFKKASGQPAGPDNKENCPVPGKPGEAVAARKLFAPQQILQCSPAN
In short: (§6)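 Purified recombinant VZV TK (7.75 ng), HSV-1 TK (226 ng) or human cytosolic TK-1 (455 ng) in 50 mM Tris-HCl pH 8.0, 2.5 mM MgCl2, 10 mM DTT, 2.5 mM ATP, 1 mg/mL BSA, 10 mM NaF, with 1 µM final [CH3-3H]dThd substrate. Incubated 30 min at 37 °C with varied compound concentrations; the reaction was linear over this time. Product bound on DE-81 filters, washed, and counted by liquid scintillation. Result reported as IC50.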

[42] = Inhibition of HSV1 thymidine kinase; set-up: species or system Human alphaherpesvirus 1; in short: as §6
[43] = Inhibition of Varicella zoster virus thymidine kinase; set-up: species or system Human alphaherpesvirus 3; in short: as §6

O=c1nc2oc(-c3ccc(OCC[18F])cc3)cc2cn1[C@H]1C[C@H](O)[C@@H](CO)O1
Drug uptake [1]: 1.2 %ID
Drug uptake [2]: 18.3 %ID
Drug uptake [3]: 11.8 %ID
Drug uptake [4]: 1.1 %ID
Drug uptake [5]: 0.3 %ID
Stability [6]: 94.7%
Ratio [7]: 2
Drug uptake [8]: 1.25 % ID/g
Drug uptake [9]: 0.7 %ID
Drug uptake [10]: 11.9 %ID
Drug uptake [11]: 0.2 %ID
Drug uptake [12]: 0 %ID
Drug uptake [13]: 0.1 %ID
Ratio [14]: 1.39
Drug uptake [15]: 0 %ID
Stability [16]: 40.6%
Drug uptake [17]: 4.8 %ID
Ratio [18]: 1.02
Stability [19]: 82%
Drug uptake [20]: 1.1 %ID
Drug uptake [21]: 0.25 % ID/g
Drug uptake [22]: 0.63 % ID/g
Drug uptake [23]: 1.4 %ID
Drug uptake [24]: 4.3 %ID
Drug uptake [25]: 0.66 % ID/g
Stability [26]: 91.5%
Drug uptake [27]: 1.57 % ID/g
Drug uptake [28]: 76.6 %ID
Drug uptake [29]: 1.42 % ID/g
Drug uptake [30]: 1.1 %ID
Drug uptake [31]: 34.8 %ID
logD [32]: 1.2
Drug uptake [33]: 44.3 %ID
Drug uptake [34]: 0.35 % ID/g
Drug uptake [35]: 24.7 %ID
Ratio [36]: 1.34
Drug uptake [37]: 17.7 %ID
Drug uptake [38]: 1.5 %ID
Drug uptake [39]: 20.1 %ID
Drug uptake [40]: 0.57 % ID/g

O=c1nc2oc(-c3ccc(OCCCCCCF)cc3)cc2cn1[C@H]1C[C@H](O)[C@@H](CO)O1
IC50 [41]: > 500 µM
IC50 [42]: > 500 µM
IC50 [43]: 4.1 µM
